Sampled rows, rich in hits. Any-hit rate of the full collection: about 2.9%.
SIAE primary: inhibitors of human sialic acid acetylesterase SIAE. Q9HAT2. SIAE FP-Rh probe binding, fluorescence polarization. inhibition, % at 9.66 µM. actives 0.69% (n = 370,000). AID 1053197;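 active = inhibition above a cutoff: mean of compounds within the control limits plus 3 SD of those, cut at about 17% in these data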;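 also: 0% = plate median of compound wells and 100% = probe without SIAE protein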
TCR CD3 inh: inhibitors of human TCR-CD3 interaction; TAMRA-labeled TCR probe fluorescence, biochemical; inhibition, % at 9.4 µM; actives 0.37% (n = 360,000); AID 651800; in the data active = inhibition above about 19%;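 also: recombinant mutant TCR 2C K166C tagged with TAMRA read by polarization; 0% = receptor in buffer alone and 100% = receptor with positive control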
ABHD4 inh: ABHD4 (mouse) inhibition, primary FP screen | Q8VD66 | purified mABHD4, FP-Rh probe fluorescence polarization | inhibition, % at 8.92 µM | actives 0.54% (n = 370,000) | AID 720543;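 active = inhibition exceeding the mean over every tested compound plus 3 SD, cut at about 30% in these data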;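 also: 0% = plate median of compound wells and 100% = S159A mutant with DMSO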
Target sequence (Q8VD66 whole entry, looked up): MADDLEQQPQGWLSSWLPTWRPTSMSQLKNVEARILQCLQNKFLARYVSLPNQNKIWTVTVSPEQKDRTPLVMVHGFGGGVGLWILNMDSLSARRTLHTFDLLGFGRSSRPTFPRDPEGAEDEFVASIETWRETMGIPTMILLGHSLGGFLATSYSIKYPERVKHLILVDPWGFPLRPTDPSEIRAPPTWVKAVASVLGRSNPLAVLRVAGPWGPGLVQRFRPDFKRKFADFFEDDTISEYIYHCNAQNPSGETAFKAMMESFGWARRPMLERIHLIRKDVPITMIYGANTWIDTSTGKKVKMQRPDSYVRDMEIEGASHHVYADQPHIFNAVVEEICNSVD
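Assay system: mABHD4 protein; medium: HEPES pH 7.0, NaCl, Pluronic buffer; dosing: 8.92 µM, single dose; schedule: 45 min + 60 min at 25 °C; signal: FP readout, ex 525 nm / em 598 nm; read-out: normalized percent inhibition of probe labeling; repeats: single replicate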
PAD4 inh: inhibitors of human PAD4; Q9UM07; recombinant PAD4, RCA probe fluorescence polarization; inhibition, % at 6.36 µM; actives 0.41% (n = 330,000); AID 485272;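 active = percent inhibition above a cutoff equal to the mean of all tested compounds plus 3 SD, cut at about 15% in these data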;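 also: 0% = PAD4 with RCA probe and DMSO and 100% = probe without PAD4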
HTRA1 inh: inhibitors of human serine peptidase HTRA1. actives 0.5% (n = 340,000). Q92743. AID 504803. inhibition, % at 5.96 µM. recombinant HTRA1, FP-rhodamine activity-based probe, fluorescence polarization; in the data active = inhibition above about 36%;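 also: 0% = enzyme with DMSO and 100% = wells lacking enzyme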
PRMT1 FP inh: blocks human protein arginine methyltransferase 1; recombinant PRMT1, activity-based probe fluorescence polarization; AID 652257; inhibition, % at 2.79 µM; actives 1.3% (n = 370,000);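 active = inhibition above about 21% made by adding two undisclosed values, limit read from the data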
Target sequence (Q99873 whole entry, looked up): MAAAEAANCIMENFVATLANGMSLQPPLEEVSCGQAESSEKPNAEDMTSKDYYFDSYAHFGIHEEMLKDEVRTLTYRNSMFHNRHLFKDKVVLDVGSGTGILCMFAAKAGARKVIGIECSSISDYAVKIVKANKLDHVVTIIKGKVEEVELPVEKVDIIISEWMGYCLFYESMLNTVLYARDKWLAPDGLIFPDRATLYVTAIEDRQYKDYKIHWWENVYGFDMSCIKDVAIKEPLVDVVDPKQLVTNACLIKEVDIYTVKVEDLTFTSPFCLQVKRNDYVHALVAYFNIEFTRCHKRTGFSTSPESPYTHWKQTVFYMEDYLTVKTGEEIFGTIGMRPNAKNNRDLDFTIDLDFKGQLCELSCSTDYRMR
* marks the source's active call; other numbers are inactive results; nt = no result given; ! = repeats disagree.

SMILES | SIAE primary | TCR CD3 inh | ABHD4 inh | PAD4 inh | HTRA1 inh | PRMT1 FP inh
CCN(CC)C(=O)CC[C@H]1CC[C@]2(CCCN(C(=O)c3ccc4ccccc4n3)C2)O1 | -2.8 | nt | 2.0 | nt | nt | 5.7
O=C(CC1CCCC1)Nc1cc(S(=O)(=O)N2CCOCC2)ccc1O | -3.1 | 0.7 | 3.8 | 3.9 | -0.8 | 3.7
CC(C)(C)c1cc[n+](/C(C(=S)Nc2ccccc2F)=C(/[O-])c2ccc3c(c2)OCCO3)cc1 | -9.9 | 8.7 | -8.6 | -1.6 | -7.4 | 24.5*
CCC(=O)Nc1ccc(C(=O)OCc2ccccc2)cc1 | -6.3 | 4.2 | -7.6 | -5.0 | -7.3 | 1.0
O=C(c1ccc(OCCN2CCCCC2)cc1)c1c(-c2ccc(O)cc2)sc2cc(O)ccc12 | 27.0*! | 4.1 | 14.4 | -3.1 | 7.2 | 0.1
OC[C@@H]1CC[C@@H]2O[C@H](CCc3ccc(-c4ccc(F)cc4)cc3)[C@@H](n3cc(C4CC4)nn3)C[C@@H]2O1 | 2.5 | nt | -12.1 | nt | nt | 0.3
CCCCCCCCNC(=O)C1CSCCS(=O)(=O)N1Cc1ccc(OC)cc1 (stereo not given) | -0.9 | nt | 1.3 | nt | nt | -4.6
N#CCc1ccc(NC(=O)/C=C/c2ccc([N+](=O)[O-])o2)cc1 | nt | nt | nt | nt | -1.0 | nt
Cc1c(NC(=O)CN2CCN(c3ccc(O)cc3)CC2)c(=O)n(-c2ccccc2)n1C | 2.0 | 3.9 | 13.6 | 0.1 | 8.4 | 22.9*
COc1ccc2[nH]c3c(c2c1)CCN[C@]31C(=O)N(Cc2ccccc2)c2ccccc21 | 2.2 | nt | 3.0 | nt | nt | 2.5
N#Cc1ccc(-c2ccco2)nc1SCc1ccccc1 | -7.2 | -2.8 | -18.6 | -10.7 | -31.8 | -0.1
O=C(O)c1ccc(Cl)c(NC(=S)NC(=O)c2ccccc2[N+](=O)[O-])c1 | -4.5 | 8.7 | -9.3 | 1.2 | 5.3 | 23.5*
COc1ccccc1C(C)NS(=O)(=O)c1cccs1 (stereo not given) | nt | nt | nt | 96.7* | nt | nt
S=c1[nH]nc(-c2ccco2)n1/N=C/c1ccc(Cl)c(Cl)c1 | 0.0 | -1.4 | -2.2 | 0.5 | -7.4 | 22.3*
Cc1cc(C)c(S(=O)(=O)NCCSCc2ccco2)c(C)c1 | 5.8 | -1.3 | -7.1 | 0.2 | -34.7 | 24.1*
Fc1cccc(C[n+]2csc3ccccc32)c1 | -2.2 | 2.6 | -8.4 | 11.8 | 1.4 | 75.2*
COc1ccc(/C=C2/C(=O)N(c3ccccc3)N=C2C)cc1Br | 5.1 | -0.6 | 6.1 | 42.8* | 21.9 | 3.9
COc1ccc(C(NC(C)=O)c2ccc3cccnc3c2O)c(OC)c1 (stereo not given) | nt | nt | nt | -3.6 | 26.8 | nt
CC(C)(C)OC(=O)NCc1cc2c(cc1/C=C/S(=O)(=O)NCc1ccc(F)cc1)OCO2 | 2.5 | nt | -5.7 | nt | nt | 5.0
CCOC(=O)N1CCN(C(=O)CCS(=O)(=O)c2ccc(Br)s2)CC1 | 17.1* | -0.3 | 6.1 | -3.5 | 8.9 | -1.9
COc1cc(-c2nc(-c3ccccc3)c(-c3ccc(F)cc3)[nH]2)cc2c1OCO2 | 9.3 | 0.1 | 12.0 | 6.9 | -4.8 | 0.6
Cc1cc(NN=Cc2ccccn2)nc2c(C)cccc12 | 1.4 | -2.9 | 2.4 | nt | nt | -3.8
O=C(NC(CC1=CCCCC1)c1ccc2ccccc2c1)C(F)(F)F (stereo not given) | -5.1 | -2.5 | -7.8 | nt | nt | -1.8
Cc1cc(-c2nnc(SCC(=O)Nc3nc(-c4ccccc4)cs3)o2)no1 | 7.7 | 5.2 | 19.7 | -5.8 | 9.0 | 24.7*
COc1ccc(C=NNc2nc3ccccc3s2)cc1 | 9.1 | 5.0 | 9.0 | nt | 1.6 | 1.7
SMILES | SIAE primary | TCR CD3 inh | ABHD4 inh | PAD4 inh | HTRA1 inh | PRMT1 FP inh
Nc1[nH]n(-c2ccccc2)c(=O)c1N=Nc1ccc(F)cc1 | 11.4 | nt | 27.0 | nt | nt | 0.9
O=C(CSc1cn(CCNC(=O)c2ccccc2)c2ccccc12)NCc1ccco1 | 18.2* | 1.3 | -1.1 | 1.5 | -10.9 | 3.9
COc1ccc(-c2nc3cc(C)ccn3c2NCC2CCCO2)cc1OC (stereo not given) | -2.2 | 4.9 | 6.9 | 0.8 | 1.9 | -1.6
Oc1ccc2ccccc2c1N=Nc1ccc(F)cc1 | -14.4 | -1.7 | -3.6 | -2.6 | 7.7 | -0.4
Cc1ccccc1C(=O)N1CCC(C(=O)Nc2cccc(F)c2)CC1 | 26.3* | -0.2 | -4.6 | -0.9 | 0.5 | -4.7
CC(C)CN1C(=O)[C@@]2(CC(=O)N(C)C2c2ccccc2)c2cc(-n3cc(CO)nn3)ccc21 (stereo not given in full) | 4.0 | nt | 4.0 | nt | nt | -2.6
COc1ccc(C(=O)N/N=C/c2cc3ccccc3[nH]c2=S)cc1 | -8.2 | 29.5* | 5.7 | 1.2 | 33.0 | 12.6
Cc1ccc(NNC(=O)Nc2ccc(Cl)cc2)nn1 | -3.1 | -4.6 | -11.6 | 0.0 | nt | 24.2*
Cc1nc2sccn2c1P(c1c(C)nc2sccn12)c1c(C)nc2sccn12 | 17.4* | 3.1 | -12.4 | -1.5 | 1.9 | -4.3
CCOc1cc(CNc2ccc(O)cc2)cc(Br)c1OCc1ccccc1F | nt | nt | nt | 7.8 | 44.4* | nt
CC(CC(=O)O)Nc1ccccc1O (stereo not given) | 0.6 | -0.1 | 29.4 | -5.0 | 0.3 | 23.1*
O=C(N[C@H](C(=O)N1CCC[C@H]1C(=O)NCCc1ccccc1Cl)c1ccccc1)c1cccs1 | -5.9 | 4.3 | -4.4 | nt | nt | 1.2
Cc1ccc2c(c1)N(C(=O)CSc1nncn1C)C(C)(C)c1ssc(=S)c1-2 | -2.1 | 7.4 | 16.4 | 13.2 | 8.1 | 29.2*
N#CC1=C(N)Oc2cc(N)ccc2C1c1ccc(Cl)cc1 (stereo not given) | -2.7 | -4.5 | 4.3 | -6.9 | 9.7 | 2.9
COc1ccccc1/C=C\C=N\n1c(-c2ccc(Cl)cc2Cl)n[nH]c1=S | 1.1 | -1.9 | -12.6 | 1.4 | -7.1 | 21.6*
N=C1/C(=C\c2ccc(-c3cccc(C(=O)O)c3)o2)C(=O)N=C2SC=C(c3ccccc3)N12 | -24.2 | 7.2 | -0.9 | -17.8 | -42.9 | 22.0*
CCOc1ccc(-n2c(SCC(=O)Nc3ccc(S(=O)(=O)Nc4nccs4)cc3)nnc2-c2ccncc2)cc1 | -24.3 | nt | -32.6 | nt | nt | -3.5
CC1CCC(NC(=O)c2nn(C)c3c2CSc2ccccc2-3)CC1 (stereo not given) | -5.1 | -1.9 | 8.5 | 2.6 | -9.2 | 22.3*
CCCCNC(=O)O[C@H]1CC[C@@]23CCCN2C(=O)CCC[C@H]3C1 | -0.7 | nt | 7.0 | nt | nt | 2.8
CC[C@@H](CCCc1ccc(F)cc1)CN(Cc1ccc(OC)cc1)S(=O)(=O)c1ccc(C)cc1 | -5.2 | nt | 0.9 | nt | nt | -3.3
CN1C(=O)C[C@@](C#N)(C(=O)NCC(F)(F)F)[C@H]1c1ccccc1 | 10.4 | nt | 0.3 | nt | nt | 0.0
O=C1C(Cl)=C(Nc2ccccc2)C(=O)c2ccccc21 | 0.2 | -10.6 | 12.4 | 1.6 | 1.3 | 5.7
S=C(NCc1cccc(Cl)c1)OC1CCC12CCC(c1ccccc1)CC2 (stereo not given) | -7.1 | nt | -25.8 | nt | nt | -1.5
CCCN(C)C1CN(Cc2cn(CCCOC)nn2)S(=O)(=O)C1 (stereo not given) | -1.3 | -0.4 | 5.5 | nt | nt | 22.6*
CCCOc1ccc(N2C(=O)CC(SCCN)C2=O)cc1 (stereo not given) | 5.3 | 2.1 | 1.1 | -2.5 | 2.0 | 22.4*
CC(=O)c1cc(O)c2ccccc2c1O | -2.6 | 0.8 | 38.6* | 3.9 | 31.5 | 45.0*

High-throughput results (PubChem)
